Results reported in ChEMBL document CHEMBL2040777, “N-Aryl-N'-(chroman-4-yl)ureas and thioureas display in vitro anticancer activity and selectivity on apoptosis-resistant glioblastoma cells: screening, synthesis of simplified derivatives, and structure-activity relationship analysis” (Eur J Med Chem, 2012).
The source made the active and inactive calls. No cut-off for these calls is given here.

Assays:
B16-F10 = experiment: Growth inhibition of mouse B16F10 cells after 72 hrs by MTT assay; assay type: functional, cell-based; details: B16-F10, 72 h
[1] = Selectivity index, ratio of IC50 for mouse astrocytes to IC50 for human U373 cells; parameters: species or system U-373MG ATCC
U-373MG ATCC [2] = experiment: Induction of apoptosis in human U373 cells assessed as increase in subG1 cell population at 3 to 10 uM after 24 hrs by flow cytometric analysis; assay type: functional, cell-based
[3] = Cell cycle arrest in human U373 cells assessed as accumulation at G0/G1 phase at 3 to 10 uM after 24 hrs by propidium iodide staining-based flow cytometric analysis; assay type: functional; details: U-373MG ATCC
Hs 683 = experiment: Selectivity index, ratio of IC50 for mouse astrocytes to IC50 for human Hs683 cells
T98G [4] = experiment: Growth inhibition of human T98G cells after 72 hrs by MTT assay; assay type: functional, cell-based
Procedure, shortened: (§1)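 Glioma lines were grown in RPMI with 10% heat-inactivated FCS, 4 mM glutamine, gentamicin and penicillin-streptomycin. Cells were plated for 24 h at 10,000–40,000 cells/mL, then exposed to compound for 72 h. MTT reduction to formazan was read at 570 nm (reference 630 nm). Six replicates were run.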

[5] = Growth inhibition of human U373 cells after 72 hrs by MTT assay; assay type: functional, cell-based, U-373MG ATCC; details: U373 MG; procedure, shortened: as §1
T98G [6] = experiment: Selectivity index, ratio of IC50 for mouse astrocytes to IC50 for human T98G cells
[7] = Growth inhibition of human Hs683 cells after 72 hrs by MTT assay; assay type: functional, cell-based; details: Hs 683, 72 h; procedure, shortened: as §1
[8] = Cell cycle arrest in human U373 cells assessed as accumulation at G0/G1 phase at 10 to 30 uM after 24 hrs by propidium iodide staining-based flow cytometric analysis; assay type: functional; details: U-373MG ATCC
[9] = Growth inhibition of human U373 cells assessed as global growth ratio after 72 hrs by quantitative videomicroscopic analysis relative to untreated control; assay type: functional, U-373MG ATCC; details: U373 MG
Procedure, shortened: (§2)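 U373 cells were cultured in 25 cm² flasks and filmed by computer-assisted phase-contrast time-lapse for 72 h, one image every 4 min. Growth level was the cell count in the last frame divided by the first. Global growth ratio was treated growth level over control growth level. Compounds were tested at 20 µM.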

U-373MG ATCC [10] = experiment: Induction of apoptosis in human U373 cells assessed as increase in subG1 cell population at 10 to 30 uM after 24 hrs by flow cytometric analysis; assay type: functional, cell-based
[11] = Cytostatic activity against human U373 cells assessed as global growth ratio by measuring number of cells counted in the last and the first frame of study at 20 uM by quantitative videomicroscopic analysis; assay type: functional, U-373MG ATCC; procedure, shortened: as §2

SMILES | IC50 (B16-F10) [µM] | IC50 (T98G [4]) [µM] | IC50 [5] [µM] | IC50 [7] [µM] | further results
CC1(C)CC(NC(=S)Nc2ccc([N+](=O)[O-])cc2)c2cc(Cl)ccc2O1 (stereo not given) | 3 | 4 | 3 | 2 | Ratio IC50 [1]: 2; Activity (U-373MG ATCC [2]): inactive; Activity [3]: Active; Ratio IC50 (Hs 683): 2; Ratio IC50 (T98G [6]): 2
CC(=O)NC1CC(C)(C)Oc2ccc(Cl)cc21 (stereo not given) | – | – | > 100 | – | –
CC1(C)CC(NC(=O)Nc2ccccc2Cl)c2cc(Cl)ccc2O1 (stereo not given) | 20 | 20 | 17 | 25 | Activity [8]: Active; Ratio IC50 [1]: >10; IC80 [9]: 20 µM; Activity (U-373MG ATCC [10]): inactive; Ratio [11]: 0.2; Ratio IC50 (Hs 683): >10; Ratio IC50 (T98G [6]): >10
CC1(C)CC(NC(=S)Nc2cccc([N+](=O)[O-])c2)c2cc(Cl)ccc2O1 (stereo not given) | 6 | 4 | 3 | 3 | Ratio IC50 [1]: 3; Activity (U-373MG ATCC [2]): inactive; Activity [3]: Active; Ratio IC50 (Hs 683): 3; Ratio IC50 (T98G [6]): 3
CC1(C)CC(NC(=O)Nc2cccc(Cl)c2)c2cc(Br)ccc2O1 (stereo not given) | – | 67 | 69 | 61 | –
COc1ccc(NC(=S)NC2CC(C)(C)Oc3ccc(Br)cc32)cc1 (stereo not given) | – | 33 | 40 | 29 | –
CC1(C)CC(NC(=S)NCc2ccccc2)c2cc(Cl)ccc2O1 (stereo not given) | – | 99 | 64 | 43 | –
CC1(C)CC(NC(=O)NCc2ccccc2)c2cc(Br)ccc2O1 (stereo not given) | – | 38 | 27 | 38 | –
CC1(C)CC(NC(=S)Nc2cccc([N+](=O)[O-])c2)c2cc(F)ccc2O1 (stereo not given) | 6 | 9 | 6 | 6 | Ratio IC50 [1]: 2; Ratio IC50 (Hs 683): 2; Ratio IC50 (T98G [6]): 2
CC1(C)CC(NC(=O)NS(=O)(=O)c2ccccc2)c2cc(Cl)ccc2O1 (stereo not given) | – | > 100 | 96 | > 100 | –
CC1(C)CC(NC(=O)Nc2ccccc2)c2cc(Cl)ccc2O1 (stereo not given) | – | 34 | 68 | 33 | –
CCOC(=O)NC1CC(C)(C)Oc2ccc(Cl)cc21 (stereo not given) | – | – | > 100 | – | –
CC1(C)CC(NC(=S)Nc2cccc(C#N)c2)c2cc(Br)ccc2O1 (stereo not given) | 7 | 9 | 6 | 4 | Ratio IC50 [1]: <5; Ratio IC50 (Hs 683): <5; Ratio IC50 (T98G [6]): <5
COc1ccc(Cl)cc1CNC(=S)Nc1cccc([N+](=O)[O-])c1 | – | – | 32 | 23 | –
CC1(C)CC(NC(=S)Nc2ccccc2Cl)c2cc(Br)ccc2O1 (stereo not given) | 17 | 8 | 34 | 22 | Ratio IC50 [1]: <5; Ratio IC50 (Hs 683): <5; Ratio IC50 (T98G [6]): <5
CC(C)NC1=NS(=O)(=O)c2cc(F)c(Cl)cc2N1 | – | – | > 100 | – | –
CCNC(=S)NC1CC(C)(C)Oc2ccc(Cl)cc21 (stereo not given) | – | > 100 | 96 | 72 | –
CC1(C)CC(NC(=S)Nc2cccc([N+](=O)[O-])c2)c2cc(Br)ccc2O1 (stereo not given) | 5 | 4 | 4 | 3 | Ratio IC50 [1]: 2; Ratio IC50 (Hs 683): 2; Ratio IC50 (T98G [6]): 2
O=[N+]([O-])c1ccc(NC(=S)NCc2cccc(Cl)c2)cc1 | – | 20 | 27 | 27 | –
CC1(C)CC(NC(=S)Nc2ccccc2)c2cc(Cl)ccc2O1 (stereo not given) | – | 37 | 46 | 32 | –
CC1(C)CC(NC(=O)NCc2ccccc2)c2cc(F)ccc2O1 (stereo not given) | – | 49 | 11 | 19 | –
CC1(C)CC(NC(=S)Nc2cccc(C#N)c2)c2cc(F)ccc2O1 (stereo not given) | 35 | 39 | 30 | 33 | –
CCC(C)(C)NC1=NS(=O)(=O)c2cc(Cl)ccc2N1 | – | – | > 100 | – | –
CC1(C)CC(NC(=O)Nc2cccc(Cl)c2)c2cc(F)ccc2O1 (stereo not given) | – | 45 | 39 | 38 | –
